Test results taken from ChEMBL document CHEMBL4616673 (J Med Chem, 2020).
≈ marks a conversion by molar mass, not a printed value. Values belong to the compound of their own block, whether it stands above or below them. Calls of active or inactive are those of the source. No cut-off for these calls is given here.

What was measured:
[1] = Toxicity in NOD-SCID nude mouse xenografted with human Raji cells assessed as induction of liver damage at 10 mg/kg/day, po administered 6 days a week for 3 weeks and measured post last dose by H and E staining based light microscopic analysis; details: in vivo
[2] = Toxicity in NOD-SCID nude mouse xenografted with human Raji cells assessed as body weight loss at 30 mg/kg/day, po administered 6 days a week for 3 weeks and measured every 3 days during compound dosing; format: organism-based; details: in vivo, 10 mg/kg, in the assay text read “10 mg/kg/day” for “30 mg/kg/day”
Raji [3] = test: Induction of apoptosis in human Raji cells assessed as early apoptotic cells at 1 uM measured after 48 hrs by Annexin V-FITC staining based flow cytometry (reference value: 2.12 to 2.15 %); format: functional
Raji [4] = test: Induction of apoptosis in human Raji cells assessed as necrotic cells at 0.25 uM measured after 48 hrs by Annexin V-FITC staining based flow cytometry (reference value: 0.12 to 0.15 %); format: functional
NAMALVA = test: Antiproliferative activity against human NAMALWA cells assessed as reduction in cell viability measured after 48 hrs by MTT assay; format: functional, cell-based
Raji [5] = test: Induction of apoptosis in human Raji cells assessed as necrotic cells at 0.5 uM measured after 48 hrs by Annexin V-FITC staining based flow cytometry (reference value: 0.12 to 0.15 %); format: functional
K562 = test: Antiproliferative activity against human K562 cells assessed as reduction in cell viability measured after 48 hrs by MTT assay; format: functional, cell-based
HeLa = test: Antiproliferative activity against human HeLa cells assessed as reduction in cell viability measured after 48 hrs by MTT assay; format: functional, cell-based
A549 = test: Antiproliferative activity against human A549 cells assessed as reduction in cell viability measured after 48 hrs by MTT assay; format: functional, cell-based
[6] = Stability of the compound in pH 9 buffer assessed as decrease in compound concentration at 0.01 mg/ml measured up to 24 hrs by LC-MS analysis; format: physicochemical; details: read-out: Drug degradation
How it was run: (§1)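 Compound at 0.01 mg/mL final in buffer containing 10% acetonitrile at pH 1.0, 4.5, 6.6, 7.4 or 9.0. Held at 37 °C, sampled at 0, 2, 4, 6, 8, 10, 12 and 24 h. Remaining compound by LC-MS.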

Raji [7] = test: Antitumor activity against human Raji cells xenografted in NOD-SCID nude mouse assessed as tumor growth inhibition at 10 mg/kg/day, po administered 6 days a week for 3 weeks relative to control; format: functional
How it was run: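 Nude mice given 1 × 10^7 Raji cells s.c. in serum-free medium plus basement membrane matrix. Randomized at 100–200 mm3 tumour volume (n = 6 per group). Oral dosing 6 days/week for 3 weeks. Vehicles: 30 mg/kg/d in 5% NMP/95% PEG400, 10 mg/kg/d in 30% PEG300/70% saline. Volume = ab²/2 every 3 days. TGI from treated vs control volume change, initial to final day.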

MCF7 = test: Antiproliferative activity against human MCF7 cells assessed as reduction in cell viability measured after 48 hrs by MTT assay; format: functional, cell-based
Raji [8] = test: Induction of apoptosis in human Raji cells assessed as live cells at 0.5 uM measured after 48 hrs by Annexin V-FITC staining based flow cytometry (reference value: 96.46 to 96.71 %); format: functional
A-375 = test: Antiproliferative activity against human A375 cells assessed as reduction in cell viability measured after 48 hrs by MTT assay; format: functional, cell-based
Raji [9] = test: Induction of apoptosis in human Raji cells assessed as early apoptotic cells at 0.5 uM measured after 48 hrs by Annexin V-FITC staining based flow cytometry (reference value: 2.12 to 2.15 %); format: functional
[10] = Solubility of the compound in PBS; format: physicochemical
HCT-116 = test: Antiproliferative activity against human HCT116 cells assessed as reduction in cell viability measured after 48 hrs by MTT assay; format: functional, cell-based
Raji [11] = test: Induction of apoptosis in human Raji cells assessed as early apoptotic cells at 0.25 uM measured after 48 hrs by Annexin V-FITC staining based flow cytometry (reference value: 2.12 to 2.15 %); format: functional
Raji [12] = test: Induction of apoptosis in human Raji cells assessed as live cells at 1 uM measured after 48 hrs by Annexin V-FITC staining based flow cytometry (reference value: 96.46 to 96.71 %); format: functional
Raji [13] = test: Induction of apoptosis in human Raji cells assessed as necrotic cells at 1 uM measured after 48 hrs by Annexin V-FITC staining based flow cytometry (reference value: 0.12 to 0.15 %); format: functional
Raji [14] = test: Induction of apoptosis in human Raji cells assessed as live cells at 0.25 uM measured after 48 hrs by Annexin V-FITC staining based flow cytometry (reference value: 96.46 to 96.71 %); format: functional
Raji [15] = test: Antiproliferative activity against human Raji cells assessed as reduction in cell viability measured after 48 hrs by MTT assay; format: functional, cell-based
[16] = Stability of the compound in pH 1 to 7.4 buffer assessed as decrease in compound concentration at 0.01 mg/ml measured up to 24 hrs by LC-MS analysis; format: physicochemical; details: read-out: Drug degradation
How it was run: as §1

[17] = target: Dihydroorotate dehydrogenase (quinone), mitochondrial (Homo sapiens, UniProt Q02127); test: Inhibition of human DHODH using dihydroorotate as substrate and CoQ10 as co-substrate preincubated for 30 mins followed by substrate addition by DCIP coupled microplate reader assay
Chain of Dihydroorotate dehydrogenase (quinone), mitochondrial (Q02127 whole entry): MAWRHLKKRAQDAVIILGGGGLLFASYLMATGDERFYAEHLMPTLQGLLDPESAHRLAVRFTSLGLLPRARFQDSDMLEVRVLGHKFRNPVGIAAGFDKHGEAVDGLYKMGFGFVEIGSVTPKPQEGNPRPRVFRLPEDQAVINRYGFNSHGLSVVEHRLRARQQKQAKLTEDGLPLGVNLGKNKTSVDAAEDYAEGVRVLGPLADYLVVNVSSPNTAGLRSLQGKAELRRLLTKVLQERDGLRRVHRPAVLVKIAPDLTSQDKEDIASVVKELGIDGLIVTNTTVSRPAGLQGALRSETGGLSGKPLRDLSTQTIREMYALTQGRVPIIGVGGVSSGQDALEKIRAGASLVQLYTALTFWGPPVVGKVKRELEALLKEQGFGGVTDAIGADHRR

Raji [18] = test: Induction of ROS generation in human Raji cells assessed as increase in ROS level measured after 24 hrs by DHE dye based fluorescence microplate reader assay; format: functional, cell-based
How it was run: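 Raji cells treated 24 h, harvested, stained with 10 μM DHE in pre-warmed PBS for 15 min in the dark. Fluorescence read on a plate reader at ex 510/em 600 nm. Mean ± SD.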

Raji [19] = test: Cell cycle arrest in human Raji cells assessed as accumulation at S phase at 0.5 uM measured after 24 hrs by propidium iodide/RNase staining based flow cytometry (reference value: 52%); format: functional
Raji [20] = test: Induction of mitochondrial membrane potential loss in human Raji cells measured after 48 hrs by TMRM staining based fluorescence assay; format: functional, cell-based
How it was run: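 Raji cells treated 48 h (CCCP as positive control), washed in PBS. Incubated with TMRM at 100 nM final for 15 min at 37 °C, fluorescence read at ex 510/em 580 nm. Mean ± SD.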

Raji [21] = test: Antiproliferative activity against human Raji cells assessed as inhibition of cell proliferation at 0.156 to 1.250 uM measured after 48 hrs in presence of uridine by MTT assay; format: functional, cell-based
How it was run: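 Raji cells (ATCC; 10% FBS medium, 37 °C, 5% CO2) seeded at 2-10 × 10^3 cells/well, grown 24 h, then exposed to compound with or without uridine (500 μM) for 48 h. MTT added for 2-4 h; formazan dissolved in 20% acidified SDS overnight; absorbance read at 570 nm. Mean ± SD.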

SMILES: Cc1c(-c2ccc(-c3ccccc3F)cc2)nc2ccc(F)cc2c1C(=O)O [BREQUINAR]
- Activity [1]: Toxic
- Activity [2]: Toxic
- Activity (Raji [3]): 2.48%
- Activity (Raji [4]): 0.27%
- IC50 (NAMALVA; namalva): > 10000 nM
- Activity (Raji [5]): 0.27%
- IC50 (K562; k562): 540 nM
- IC50 (HeLa; hela): > 10 µM
- IC50 (A549; a549): 4.1 µM
- degraded at 24 h, 0.01 mg/ml [6]: 75.4%
- TGI (Raji [7]): 74%
- IC50 (MCF7; mcf7): > 10 µM
- Activity (Raji [8]): 91.85%
- IC50 (A-375; a-375): 590 nM
- Activity (Raji [9]): 3.56%
- solubility [10]: 75.2 µg/mL (≈ 200 µM)
- IC50 (HCT-116; hct-116): 4120 nM
- Activity (Raji [11]): 2.42%
- Activity (Raji [12]): 92.06%
- Activity (Raji [13]): 0.41%
- Activity (Raji [14]): 93.68%
- IC50 (Raji [15]; raji): 2290 nM
- degraded at 24 h, 0.01 mg/ml [16]: 6.3 to 12.1%

- IC50 [17]: 9 nM
- IC50 (K562; Homo sapiens, K562, 48 h): 340 nM
- IC50 (HeLa; Homo sapiens, HeLa, 48 h): > 10 µM
- IC50 (A549; Homo sapiens, A549, 48 h): 2.25 µM
- IC50 (MCF7; Homo sapiens, MCF7, 48 h): > 10 µM
- IC50 (A-375; Homo sapiens, A-375, 48 h): 40 nM
- solubility [10]: 21.4 µg/mL (≈ 51.3 µM)
- IC50 (HCT-116; Homo sapiens, HCT-116, 48 h): 600 nM
- IC50 (Raji [15]; Homo sapiens, Raji, 48 h): 480 nM
SMILES: COc1cccc(-c2c(F)cc(-n3nnc4c3C(=O)c3ccccc3C4=O)cc2F)c1
- Activity (Raji [3]): 4.24%
- Activity (Raji [4]): 0.5%
- IC50 (NAMALVA; Homo sapiens, NAMALVA, 48 h): 1040 nM
- Activity (Raji [5]): 0.36%
- Activity (Raji [18]): Dose-dependent effect
- Activity (Raji [19]): 77.98%
- Activity (Raji [8]): 91.11%
- Activity (Raji [9]): 3.43%
- Activity (Raji [11]): 3.58%
- Activity (Raji [12]): 90.1%
- Activity (Raji [13]): 0.39%
- Activity (Raji [14]): 91.81%
- Activity (Raji [20]): Dose-dependent effect
- inhibition (Raji [21]): inactive
